Experimental data from different studies.
Protocols differ between the studies behind these lines.
Target: Serine/threonine-protein kinase tousled-like 2 (TLK2, Homo sapiens, UniProt Q86UE8)

SMILES | test | setting | endpoint | result
CCC(=O)N[C@@H]1CC[C@H](C(=O)N(C)c2ccc(-c3nc4ccccc4o3)cc2)C1 | cell-free assay, competition with immobilised ligand | 1 µM | remaining binding | 100%
CC(C)(O)[C@H]1CC[C@H](Nc2ccc3ncc(-c4cccc(C(F)(F)F)c4)n3n2)CC1 | enzyme activity, inhibitor | 1 µM | remaining activity | 103%
Cc1sc(C(=O)NC2COC2)cc1-n1cc(NC(=O)Nc2c(F)cccc2Cl)cn1 | enzyme activity, inhibitor | 10 µM | remaining activity | 97.2%
CC(C)(C)c1nc2c(s1)c1nc(N)ncc1c1ccc(NS(=O)(=O)c3c(F)cccc3F)c(F)c12 | enzyme activity, inhibitor, radiometric | 1 µM | remaining activity | 109%
O=C(Nc1cccnn1)N1CC(C/C=C/c2cncc(Oc3ccc(C(F)(F)F)cn3)n2)C1 | cell-free assay, competition with immobilised ligand | 1 µM | remaining binding | 100%
O=C(Nc1cnn(-c2csc(C(=O)NC3COC3)c2)c1)Nc1ccccc1Cl | enzyme activity, inhibitor | 5 µM | remaining activity | 99.1%
CNC(=O)c1cc(Oc2ccc(NC(=O)Nc3ccc(Cl)c(C(F)(F)F)c3)cc2)ccn1 | enzyme activity, inhibitor | 10 µM | inhibition | -1%
c1ccc(CNc2nc(N3CCOc4ccccc43)nc3c2CCCC3)cc1 | target engagement in cells, inhibitor, chemoproteomics | 20 mM | inhibition | -6.8%
Cc1ccc(NC(=O)c2ccc(C)c(C(F)(F)F)c2)cc1C#Cc1nn(C2CCC(O)CC2)c2ncnc(N)c12 (centres unmarked) | cell-free assay | 10 µM | remaining signal | 93%
COc1cc(Nc2c(C#N)cnc3cc(OCCCN4CCN(C)CC4)c(OC)cc23)c(Cl)cc1Cl | cell-free assay | 0.5 µM | remaining signal | 92.2%
Cc1ccc(C(=O)Nc2ccc(CN3CCN(C)CC3)c(C(F)(F)F)c2)cc1C#Cc1cnc2cccnn12 | enzyme activity, inhibitor | 23.5 nM | remaining activity | 100%
O=C1NC(c2ccccn2)Sc2ccccc21 (centres unmarked) | cell-free assay, competition with immobilised ligand | 1 µM | remaining binding | 96%
Nc1ncnc2occ(-c3ccc(NC(=O)Nc4cc(C(F)(F)F)ccc4F)cc3)c12 | cell-free assay, inhibitor | 20 µM | remaining signal | 89%
Cc1ccc(C(=O)NCc2ccsc2)cc1C#Cc1cn(C(C)C)c2ncnc(N)c12 | enzyme activity, inhibitor | 1 µM | activity vs control | 97%
O=C(NC[C@@H]1[C@H]2CN(C(=O)OCc3cc(C(F)(F)F)cc(C(F)(F)F)c3)C[C@@H]12)c1ccc2[nH]nnc2c1 | cell-free assay, competition with immobilised ligand | 1 µM | remaining binding | 90%
Oc1cccc(-c2nc(N3CCOCC3)c3oc4ncccc4c3n2)c1 | cell-free assay | 0.5 µM | remaining signal | 102%
CCCOc1ccc([C@H]2[C@H](C(=O)O)[C@@H](c3ccc4c(c3)OCO4)CN2CC(=O)Nc2c(CC)cccc2CC)cc1 | cell-free assay, competition with immobilised ligand | 1 µM | remaining binding | 94%
COc1cc2c(N3CCN(C(=O)Nc4ccc(OC(C)C)cc4)CC3)ncnc2cc1OCCCN1CCCCC1 | cell-free assay | 0.5 µM | remaining signal | 96.2%
O=C(Nc1cnc(Oc2ccc(F)cc2)nc1)N1CCc2ncccc2[C@@H]1c1ccc(F)cc1 | cell-free assay, competition with immobilised ligand | 1 µM | remaining binding | 89%
Cc1cc(NC(=O)c2cccc3cc(-c4cccc5[nH]nc(N)c45)ccc23)ccc1F | enzyme activity, inhibitor | 0.1 µM | activity vs control | 100%
